Experiment [1] concerns the target T1, Mineralocorticoid receptor (Homo sapiens, UniProt P08235).
T1 sequence (P08235 whole entry): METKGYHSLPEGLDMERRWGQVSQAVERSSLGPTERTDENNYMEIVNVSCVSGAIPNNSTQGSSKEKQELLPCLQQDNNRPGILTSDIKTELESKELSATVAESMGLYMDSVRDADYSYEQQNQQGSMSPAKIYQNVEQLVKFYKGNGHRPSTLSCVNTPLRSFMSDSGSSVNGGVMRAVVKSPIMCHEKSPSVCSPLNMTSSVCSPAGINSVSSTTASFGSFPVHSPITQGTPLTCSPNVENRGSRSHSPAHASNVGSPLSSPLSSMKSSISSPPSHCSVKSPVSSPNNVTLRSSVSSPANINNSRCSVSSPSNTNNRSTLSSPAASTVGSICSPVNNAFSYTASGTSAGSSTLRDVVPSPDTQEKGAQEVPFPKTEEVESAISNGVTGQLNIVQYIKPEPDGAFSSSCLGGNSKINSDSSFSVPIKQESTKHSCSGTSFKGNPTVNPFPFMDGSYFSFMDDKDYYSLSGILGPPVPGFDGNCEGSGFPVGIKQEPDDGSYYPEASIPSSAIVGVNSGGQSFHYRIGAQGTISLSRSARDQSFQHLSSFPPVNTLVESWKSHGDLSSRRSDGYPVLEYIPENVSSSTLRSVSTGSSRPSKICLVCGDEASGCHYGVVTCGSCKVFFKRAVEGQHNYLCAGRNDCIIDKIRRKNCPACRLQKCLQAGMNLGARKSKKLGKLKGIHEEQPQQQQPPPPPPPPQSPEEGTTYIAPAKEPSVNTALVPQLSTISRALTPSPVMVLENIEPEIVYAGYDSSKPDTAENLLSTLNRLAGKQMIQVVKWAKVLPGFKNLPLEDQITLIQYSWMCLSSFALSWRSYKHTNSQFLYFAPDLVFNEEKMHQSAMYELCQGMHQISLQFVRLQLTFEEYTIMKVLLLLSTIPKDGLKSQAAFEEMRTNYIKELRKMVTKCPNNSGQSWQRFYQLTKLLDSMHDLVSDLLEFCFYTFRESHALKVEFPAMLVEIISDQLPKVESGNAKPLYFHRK
Briefly: Agonist activity at mineralocorticoid receptor in human A549 cells by fluorescence assay. It is filed as cell-based. In short, it runs like this:
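A549 cells were run in MR agonist mode with aldosterone as positive control. EC50 was reported with % maximal efficacy, as means of duplicate experiments.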

Another experiment concerns the target T2, Progesterone receptor (Homo sapiens, UniProt P06401).
T2 sequence (P06401 whole entry): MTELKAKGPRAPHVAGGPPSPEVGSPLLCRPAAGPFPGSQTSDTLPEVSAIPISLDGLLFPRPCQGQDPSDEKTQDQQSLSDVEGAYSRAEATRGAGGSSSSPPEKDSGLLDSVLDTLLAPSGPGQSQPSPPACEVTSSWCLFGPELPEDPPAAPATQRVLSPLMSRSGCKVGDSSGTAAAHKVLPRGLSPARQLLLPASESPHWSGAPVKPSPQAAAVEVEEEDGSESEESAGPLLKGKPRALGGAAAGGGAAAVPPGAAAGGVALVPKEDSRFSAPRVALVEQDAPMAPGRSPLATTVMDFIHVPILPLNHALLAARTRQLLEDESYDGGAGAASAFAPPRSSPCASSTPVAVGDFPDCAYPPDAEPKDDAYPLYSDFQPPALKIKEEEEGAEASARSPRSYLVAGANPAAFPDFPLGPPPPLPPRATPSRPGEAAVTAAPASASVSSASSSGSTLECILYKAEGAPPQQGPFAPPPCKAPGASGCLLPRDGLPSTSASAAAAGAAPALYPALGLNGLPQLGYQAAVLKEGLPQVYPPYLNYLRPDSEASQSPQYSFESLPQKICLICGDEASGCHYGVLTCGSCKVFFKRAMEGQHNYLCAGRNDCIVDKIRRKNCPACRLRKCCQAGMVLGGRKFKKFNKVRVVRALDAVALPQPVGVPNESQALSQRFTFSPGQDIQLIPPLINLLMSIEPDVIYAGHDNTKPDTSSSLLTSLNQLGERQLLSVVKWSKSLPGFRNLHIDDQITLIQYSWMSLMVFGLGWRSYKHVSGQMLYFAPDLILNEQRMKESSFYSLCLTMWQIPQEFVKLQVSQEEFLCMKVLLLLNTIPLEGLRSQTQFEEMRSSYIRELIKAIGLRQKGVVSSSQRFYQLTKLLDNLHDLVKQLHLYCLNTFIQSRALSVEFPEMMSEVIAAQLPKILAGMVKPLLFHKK
Briefly: Binding affinity to progesterone receptor (unknown origin) by fluorescence assay. The method in brief:
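Fluorescence polarization competition between test compound and a fluorescently labeled ligand for binding to full-length receptor or its ligand binding domain. IC50 was fit to the signal by four-parameter logistic equation. Ki = IC50/(1 + ligand concentration/Kd) (Cheng–Prusoff).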

The target in experiment [2] is T3, Glucocorticoid receptor (Homo sapiens) (UniProt P04150).
T3 sequence (whole entry): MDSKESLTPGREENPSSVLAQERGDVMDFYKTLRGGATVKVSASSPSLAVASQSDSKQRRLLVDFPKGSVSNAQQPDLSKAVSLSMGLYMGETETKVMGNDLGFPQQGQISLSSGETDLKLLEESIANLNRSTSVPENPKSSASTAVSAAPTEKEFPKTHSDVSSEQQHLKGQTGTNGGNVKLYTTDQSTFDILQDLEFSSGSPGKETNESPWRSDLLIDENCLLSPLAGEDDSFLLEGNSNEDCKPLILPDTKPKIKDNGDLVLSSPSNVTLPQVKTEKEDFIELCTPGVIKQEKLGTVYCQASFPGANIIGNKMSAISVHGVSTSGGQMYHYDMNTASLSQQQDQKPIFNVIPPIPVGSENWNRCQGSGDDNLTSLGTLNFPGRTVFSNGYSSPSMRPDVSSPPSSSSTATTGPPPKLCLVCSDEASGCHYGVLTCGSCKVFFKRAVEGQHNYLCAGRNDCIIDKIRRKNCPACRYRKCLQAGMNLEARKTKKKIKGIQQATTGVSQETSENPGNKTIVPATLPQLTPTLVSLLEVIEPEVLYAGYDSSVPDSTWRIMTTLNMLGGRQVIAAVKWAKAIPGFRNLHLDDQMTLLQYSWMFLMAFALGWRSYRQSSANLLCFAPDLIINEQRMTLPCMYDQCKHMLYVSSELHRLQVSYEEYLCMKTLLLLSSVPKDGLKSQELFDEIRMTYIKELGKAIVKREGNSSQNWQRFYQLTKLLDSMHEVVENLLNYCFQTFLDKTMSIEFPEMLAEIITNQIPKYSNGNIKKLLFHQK
In words: Partial agonist activity at glucocorticoid receptor (unknown origin) by fluorescence assay.

The source made the active and inactive calls. The calls are words filed in the database; no cut-off is given here. Where only a bound is given, the exact number is not on record here.

The values below come from ChEMBL document CHEMBL2424625, “Synthesis and structure-activity relationships of novel indazolyl glucocorticoid receptor partial agonists” (Bioorg Med Chem Lett, 2013).

For the compound `CC(C)(CNS(=O)(=O)CC(F)(F)F)[C@@H](c1ccccc1)c1ccc2c(cnn2-c2ccc(F)cc2)c1`, the IC50 in experiment [1] is > 5 µM. Further, the Ki at Progesterone receptor was found to be 0.406 µM. The outcome in experiment [2] was Active.

Turning to `CC(C)(CNC(=O)CC(F)(F)F)[C@@H](c1ccccc1)c1ccc2c(cnn2-c2ccc(F)cc2)c1`, the IC50 in experiment [1] is > 5 µM. Besides, on Progesterone receptor, the Ki was > 5 µM.

Take `CC(C)(C)NC(=O)NCC(C)(C)[C@@H](c1ccccc1)c1ccc2c(cnn2-c2ccc(F)cc2)c1`: the IC50 in experiment [1] was > 5 µM. In addition, the Ki at Progesterone receptor was > 5 µM. In experiment [2], the result was Active.
